Drawing on ChEMBL document CHEMBL3352277, “Click approach to the discovery of 1,2,3-triazolylsalicylamides as potent Aurora kinase inhibitors” (Bioorg Med Chem, 2014), this text covers inhibition and IC50 for four compounds.

Assay [1] concerns Epidermal growth factor receptor (Homo sapiens), P00533 [L858R]. Description: Inhibition of EGFR L858R mutant (unknown origin) at 10 uM. The format is protein assay. In outline: (§1)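 Single 10 µM concentration against a 40-kinase panel on the radiometric HotSpot platform. Kinase and substrate were added before ³³P-ATP started the reaction, which ran 2 h at room temperature.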
Sequence of Epidermal growth factor receptor (Homo sapiens), P00533 [L858R] (P00533 whole entry L858R): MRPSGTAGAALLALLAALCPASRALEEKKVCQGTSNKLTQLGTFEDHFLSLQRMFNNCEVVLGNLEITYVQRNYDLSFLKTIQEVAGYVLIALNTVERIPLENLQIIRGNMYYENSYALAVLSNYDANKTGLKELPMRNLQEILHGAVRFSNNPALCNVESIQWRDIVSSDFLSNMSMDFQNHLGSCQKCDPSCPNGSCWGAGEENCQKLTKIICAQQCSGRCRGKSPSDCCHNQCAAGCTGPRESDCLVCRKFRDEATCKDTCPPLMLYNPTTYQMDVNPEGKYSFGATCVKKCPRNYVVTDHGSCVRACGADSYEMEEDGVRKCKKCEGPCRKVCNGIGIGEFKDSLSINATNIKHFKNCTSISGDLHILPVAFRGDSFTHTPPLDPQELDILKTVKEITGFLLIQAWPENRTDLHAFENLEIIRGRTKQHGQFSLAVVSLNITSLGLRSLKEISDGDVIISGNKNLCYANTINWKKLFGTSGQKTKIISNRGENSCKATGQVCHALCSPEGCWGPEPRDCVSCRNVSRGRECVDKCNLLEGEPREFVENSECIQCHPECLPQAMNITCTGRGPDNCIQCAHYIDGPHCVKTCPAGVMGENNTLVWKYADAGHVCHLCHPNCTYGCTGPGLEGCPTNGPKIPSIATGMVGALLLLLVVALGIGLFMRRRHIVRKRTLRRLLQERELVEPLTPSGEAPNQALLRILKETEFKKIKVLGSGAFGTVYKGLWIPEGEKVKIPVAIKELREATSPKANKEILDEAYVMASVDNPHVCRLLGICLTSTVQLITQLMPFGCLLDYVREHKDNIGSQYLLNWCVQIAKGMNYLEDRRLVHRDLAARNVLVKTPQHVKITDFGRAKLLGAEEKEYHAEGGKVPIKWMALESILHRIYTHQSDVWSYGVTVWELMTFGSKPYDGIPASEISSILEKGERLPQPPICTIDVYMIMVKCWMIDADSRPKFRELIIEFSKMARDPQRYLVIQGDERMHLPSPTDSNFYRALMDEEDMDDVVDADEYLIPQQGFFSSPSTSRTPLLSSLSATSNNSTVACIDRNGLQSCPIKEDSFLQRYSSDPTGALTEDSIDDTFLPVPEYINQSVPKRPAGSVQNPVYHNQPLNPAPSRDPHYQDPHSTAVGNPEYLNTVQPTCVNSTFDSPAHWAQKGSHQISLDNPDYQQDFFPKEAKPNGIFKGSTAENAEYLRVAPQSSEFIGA
Assay [2] has as its target Glycogen synthase kinase-3 beta (Homo sapiens) (UniProt P49841). Nature of the assay: Inhibition of GSK3beta (unknown origin) at 10 uM. In outline: as §1
The target of assay [3] is Serine/threonine-protein kinase pim-1 (Homo sapiens) (UniProt P11309). Description: Inhibition of […] (unknown origin) at 10 uM. In outline:
as §1

For assay [4], the target named is T1, Aurora kinase A (Homo sapiens) (UniProt O14965).
T1 sequence (whole entry): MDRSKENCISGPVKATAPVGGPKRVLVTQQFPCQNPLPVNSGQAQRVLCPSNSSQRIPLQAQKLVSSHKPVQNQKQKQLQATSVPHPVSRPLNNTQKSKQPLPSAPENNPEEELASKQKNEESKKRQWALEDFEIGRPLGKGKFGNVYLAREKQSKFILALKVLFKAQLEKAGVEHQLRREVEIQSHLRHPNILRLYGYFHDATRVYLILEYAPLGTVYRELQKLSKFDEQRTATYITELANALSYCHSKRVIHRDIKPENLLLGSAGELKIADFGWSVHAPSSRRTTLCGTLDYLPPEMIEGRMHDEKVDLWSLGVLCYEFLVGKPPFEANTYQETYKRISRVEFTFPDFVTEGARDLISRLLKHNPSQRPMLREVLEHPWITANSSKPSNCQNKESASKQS
Description: Inhibition of Aurora A (unknown origin) at 10 uM.

The target in assay [5] is T1, Aurora kinase A (Homo sapiens). Nature of the assay: Inhibition of Aurora A (unknown origin) at 10 uM using [33P]-ATP and 10 uM ATP after 2 hrs.
For assay [6], the target named is T2, Aurora kinase B (Homo sapiens, UniProt Q96GD4). Description: Inhibition of Aurora B (unknown origin) at 10 uM using [33P]-ATP and 10 uM ATP after 2 hrs.
T2 sequence (Q96GD4 whole entry): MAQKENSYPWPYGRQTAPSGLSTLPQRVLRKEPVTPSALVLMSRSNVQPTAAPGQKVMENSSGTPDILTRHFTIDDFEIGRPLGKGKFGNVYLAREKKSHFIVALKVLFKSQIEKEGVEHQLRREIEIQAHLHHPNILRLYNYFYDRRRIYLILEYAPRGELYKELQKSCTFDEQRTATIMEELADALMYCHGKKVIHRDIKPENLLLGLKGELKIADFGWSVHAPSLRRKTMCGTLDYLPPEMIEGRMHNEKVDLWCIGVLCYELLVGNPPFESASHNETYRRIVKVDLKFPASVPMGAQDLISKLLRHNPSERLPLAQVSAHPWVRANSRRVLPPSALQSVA
Assay [7] deals with T3, Aurora kinase A (Homo sapiens, UniProt O14965).
T3 sequence (O14965 whole entry): T1 sequence (whole entry)
Description: Inhibition of Aurora A (unknown origin) using [33P]-ATP and 10 uM ATP after 2 hrs.

Assay [8] concerns the target T2, Aurora kinase B. Nature of the assay: Inhibition of Aurora B (unknown origin) using [33P]-ATP and 10 uM ATP after 2 hrs.

Each structure is given as a SMILES string. Activity calls are given as the source filed them. The rule behind the calls is not given here.

Sequence of Glycogen synthase kinase-3 beta (Homo sapiens) (P49841 whole entry, looked up): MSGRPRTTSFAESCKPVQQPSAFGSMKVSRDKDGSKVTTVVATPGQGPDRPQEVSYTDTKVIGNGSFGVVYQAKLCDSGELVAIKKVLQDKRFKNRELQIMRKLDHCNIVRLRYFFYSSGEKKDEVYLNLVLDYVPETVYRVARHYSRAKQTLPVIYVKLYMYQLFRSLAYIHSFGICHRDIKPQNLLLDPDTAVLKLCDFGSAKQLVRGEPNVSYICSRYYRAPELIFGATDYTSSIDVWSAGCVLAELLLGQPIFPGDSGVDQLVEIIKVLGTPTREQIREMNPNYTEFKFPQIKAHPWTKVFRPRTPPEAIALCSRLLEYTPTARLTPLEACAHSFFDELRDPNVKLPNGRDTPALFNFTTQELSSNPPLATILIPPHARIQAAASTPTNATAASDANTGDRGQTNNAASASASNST
Sequence of Serine/threonine-protein kinase pim-1 (Homo sapiens) (P11309 whole entry, looked up): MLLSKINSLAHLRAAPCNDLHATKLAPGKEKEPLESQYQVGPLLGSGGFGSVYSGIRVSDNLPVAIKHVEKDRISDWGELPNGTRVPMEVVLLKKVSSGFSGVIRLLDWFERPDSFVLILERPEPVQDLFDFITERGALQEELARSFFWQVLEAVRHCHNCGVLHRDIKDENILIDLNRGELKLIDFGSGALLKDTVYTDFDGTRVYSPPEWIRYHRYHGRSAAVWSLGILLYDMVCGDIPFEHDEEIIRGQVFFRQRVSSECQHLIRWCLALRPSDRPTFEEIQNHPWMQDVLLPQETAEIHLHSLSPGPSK

One may read the inhibition as the change of the read-out against control, counted positive when it falls. Turning to `COc1cc(OC)cc(-c2cn(-c3ccc(O)c(C(=O)Nc4cccc(C(F)(F)F)c4)c3)nn2)c1`, the inhibition entry in assay [1], in assay [2] and in assay [3] was “Active” each time. This compound yielded an inhibition in assay [4] of 74.5%.
What is called IC50 is the concentration that inhibits the measured activity by half. Take `COC(=O)c1cccc(NC(=O)c2cc(-n3cc(-c4cc(OC)cc(OC)c4)nn3)ccc2O)c1`: the inhibition in assay [5] came to 90.2%; in assay [6] it was 71.3%. The figures for the IC50 in assay [7] and in assay [8] were 370 nM and 3580 nM, respectively.
Regarding `COc1cccc(NC(=O)c2cc(-n3cc(-c4cc(OC)cc(OC)c4)nn3)ccc2O)c1`, the inhibition in assay [5] was found to be 83.3%; in assay [6], 50.3%.
For the compound `COC(=O)c1cccc(-c2cn(-c3ccc(O)c(C(=O)Nc4cccc(C(F)(F)F)c4)c3)nn2)c1`, the figures for the inhibition in assay [5] and in assay [6] were 90.5% and 57.3%, respectively. The IC50 came out at 1820 nM in assay [7] and 63200 nM in assay [8].
